ChEMBL document CHEMBL3616432, “(+)-Dehydroabietylamine derivatives target triple-negative breast cancer” (Eur J Med Chem, 2015)
The source made the active and inactive calls. No cut-off for these calls is given here.

Experiments:
MCF7 = experiment: Antiproliferative activity against human ER-positive MCF7 cells at 52 to 65 uM after 72 hrs by CellTiter-Glo assay; type: functional, cell-based
MDA-MB-231 [1] = experiment: Antiproliferative activity against human triple-negative MDA-MB-231 cells at 52 to 65 uM after 72 hrs by CellTiter-Glo assay; type: functional, cell-based
Homo sapiens = organism: Homo sapiens; experiment: Antiproliferative activity against human ER-positive MA11 cells at 52 to 65 uM after 72 hrs by CellTiter-Glo assay; type: functional
HepG2 [2] = experiment: Cytotoxicity against human HepG2 cells at 52 to 65 uM after 72 hrs by CellTiter-Glo assay; type: cell-based; conditions: hepg2, 72 h
HEK293 [3] = experiment: Cytotoxicity against HEK293 cells at 52 to 65 uM after 72 hrs by CellTiter-Glo assay; type: cell-based; conditions: human, hek293, 72 h
MDA-MB-231 [4] = experiment: Antiproliferative activity against human triple-negative MDA-MB-231 cells after 72 hrs by CellTiter-Glo assay; type: functional, cell-based
MDA-MB-231 [5] = experiment: Antiproliferative activity against human triple-negative MDA-MB-231 cells at >52.3 uM after 72 hrs by CellTiter-Glo assay; type: functional, cell-based
HepG2 [6] = experiment: Cytotoxicity against human HepG2 cells at <= 50 uM after 72 hrs by CellTiter-Glo assay; type: cell-based; conditions: hepg2, 72 h
HEK293 [7] = experiment: Cytotoxicity against HEK293 cells at <= 50 uM after 72 hrs by CellTiter-Glo assay; type: cell-based; conditions: human, hek293, 72 h
MDA-MB-231 [8] = experiment: Antiproliferative activity against human triple-negative MDA-MB-231 cells at <= 50 uM after 72 hrs by CellTiter-Glo assay; type: functional, cell-based
[9] = Efflux ratio of permeability from basolateral to apical side over apical to basolateral side in human Caco2 cells; type: ADME, cell-based; conditions: Caco-2
[10] = Permeability of the compound at pH 7.4 by PAMPA assay; type: physicochemical; conditions: read-out: permeability
[11] = Apparent permeability from basolateral to apical side in human Caco2 cells; type: ADME, cell-based; conditions: Caco-2
[12] = Permeability of the compound at pH 7.4 assessed as drug retention by PAMPA assay; type: physicochemical
[13] = Apparent permeability from apical to basolateral side in human Caco2 cells; type: ADME, cell-based; conditions: Caco-2
MDA-MB-231 [14] = experiment: Antiproliferative activity against human triple-negative MDA-MB-231 cells at 22 uM after 72 hrs by CellTiter-Glo assay; type: functional, cell-based
[15] = Half life in human plasma; type: ADME, cell-free
In short: (§1)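 Compound stability incubated in human or mouse plasma; half-life determined, with known drugs as controls.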

[16] = Half life in mouse plasma; type: ADME, cell-free; in short: as §1

| Compound | Activity (MCF7) | Activity (MDA-MB-231 [1]) | Activity (Homo sapiens) | Activity (HepG2 [2]) | Activity (HEK293 [3]) | further results |
| --- | --- | --- | --- | --- | --- | --- |
| CC(C)c1ccc2c(c1)CC[C@H]1[C@](C)(CNC(=O)C3CCCC3)CCC[C@]21C | inactive | inactive | inactive | Non-toxic | Non-toxic | – |
| CC(C)c1ccc2c(c1)CC[C@H]1[C@](C)(CNC(=O)[C@@H](C)c3ccccc3)CCC[C@]21C | inactive | inactive | inactive | Non-toxic | Non-toxic | – |
| C=C[C@@]1(C)C=C2CC[C@@H]3[C@](C)(CCC[C@@]3(C)C(=O)O)[C@H]2CC1 | – | – | – | – | – | Activity (MDA-MB-231 [4]): inactive |
| CC(C)c1ccc2c(c1)CC[C@H]1[C@](C)(CNC(=O)c3ccc(C#N)cc3)CCC[C@]21C | inactive | inactive | inactive | Non-toxic | Non-toxic | – |
| CC(C)c1ccc2c(c1)CC[C@H]1[C@](C)(CNS(=O)(=O)c3c(Cl)cc(Cl)cc3Cl)CCC[C@]21C | – | – | – | – | – | Activity (MDA-MB-231 [5]): Active |
| CC(C)c1ccc2c(c1)CC[C@H]1[C@](C)(CN)CCC[C@]21C | – | – | – | – | – | Activity (HepG2 [6]): Non-toxic; Activity (HEK293 [7]): Non-toxic; Activity (MDA-MB-231 [8]): Active |
| CC(C)c1ccc2c(c1)CC[C@H]1[C@](C)(CNC(=O)c3cc4ccccc4o3)CCC[C@]21C | inactive | inactive | inactive | Non-toxic | Non-toxic | – |
| CC(C)c1ccc2c(c1)CC[C@H]1[C@](C)(CNC(=O)c3ccc(Cl)c([N+](=O)[O-])c3)CCC[C@]21C | inactive | inactive | inactive | Non-toxic | Non-toxic | – |
| CC(C)c1ccc2c(c1)CC[C@H]1[C@](C)(CNS(=O)(=O)c3cc(Cl)cc(Cl)c3O)CCC[C@]21C | – | – | – | – | – | Activity (MDA-MB-231 [5]): Active |
| COc1cccc(C(=O)NC[C@]2(C)CCC[C@]3(C)c4ccc(C(C)C)cc4CC[C@@H]23)c1 | inactive | inactive | inactive | Non-toxic | Non-toxic | – |
| COc1ccc(C(=O)NC[C@]2(C)CCC[C@]3(C)c4ccc(C(C)C)cc4CC[C@@H]23)cc1 | inactive | inactive | inactive | Non-toxic | Non-toxic | – |
| Cc1nnsc1C(=O)NC[C@]1(C)CCC[C@]2(C)c3ccc(C(C)C)cc3CC[C@@H]12 | inactive | inactive | inactive | Non-toxic | Non-toxic | – |
| CC(C)c1ccc2c(c1)CC[C@H]1[C@](C)(CNC(=O)[C@@H]3C[C@H]3c3ccccc3)CCC[C@]21C | inactive | inactive | inactive | Non-toxic | Non-toxic | – |
| CC(C)c1ccc2c(c1)CC[C@H]1[C@](C)(CNC(=O)c3ccc(Cl)cc3Cl)CCC[C@]21C | inactive | inactive | inactive | Non-toxic | Non-toxic | – |
| NC(=O)N1c2ccccc2C=Cc2ccccc21 [CARBAMAZEPINE] | – | – | – | – | – | efflux ratio [9]: 0.6; Papp [10]: 128 ×10⁻⁶ cm/s; Papp B→A [11]: 42.8 ×10⁻⁶ cm/s; permeability [12]: 40.9%; Papp A→B [13]: 66.7 ×10⁻⁶ cm/s |
| CC(C)c1ccc2c(c1)CC[C@H]1[C@](C)(CNC(=O)c3ccc(C(F)(F)F)cc3)CCC[C@]21C | inactive | inactive | inactive | Non-toxic | Non-toxic | – |
| CC(C)c1ccc2c(c1)CC[C@H]1[C@](C)(CNC(=O)CSc3ccccc3)CCC[C@]21C | inactive | inactive | inactive | Non-toxic | Non-toxic | – |
| CC(C)c1ccc2c(c1)CC[C@H]1[C@](C)(C(=O)O)CCC[C@]21C [DEHYDROABIETIC ACID] | – | – | – | – | – | Activity (HepG2 [6]): Non-toxic; Activity (HEK293 [7]): Non-toxic; Activity (MDA-MB-231 [8]): Active |
| CC(C)c1ccc2c(c1)CC[C@H]1[C@](C)(CNC(=O)c3ccc(-c4ccccc4)cc3)CCC[C@]21C | inactive | inactive | inactive | Non-toxic | Non-toxic | – |
| Cc1csc(C(=O)NC[C@]2(C)CCC[C@]3(C)c4ccc(C(C)C)cc4CC[C@@H]23)c1 | inactive | inactive | inactive | Non-toxic | Non-toxic | – |

| Compound | Activity (MCF7) | Activity (MDA-MB-231 [1]) | Activity (Homo sapiens) | Activity (HepG2 [2]) | Activity (HEK293 [3]) | further results |
| --- | --- | --- | --- | --- | --- | --- |
| CC(C)c1ccc2c(c1)CC[C@H]1[C@](C)(CNS(=O)(=O)c3ccc(F)cc3)CCC[C@]21C | – | – | – | – | – | Activity (MDA-MB-231 [5]): Active |
| CC(C)c1cc2c(c(O)c1O)[C@@]1(C(=O)O)CCCC(C)(C)[C@@H]1CC2 [CARNOSIC ACID] | – | – | – | – | – | Activity (HepG2 [6]): Non-toxic; Activity (HEK293 [7]): Non-toxic; Activity (MDA-MB-231 [8]): Active |
| CC(C)c1cc2c(c(O)c1O)[C@@]13CCCC(C)(C)[C@@H]1C[C@@H]2OC3=O [CARNOSOL] | – | – | – | – | – | Activity (HepG2 [6]): Non-toxic; Activity (HEK293 [7]): Non-toxic; Activity (MDA-MB-231 [8]): Active; Activity (MDA-MB-231 [14]): Active |
| CC1CC(OC(=O)C(O)c2ccccc2)CC(C)(C)N1C (stereo unspecified) [EUCATROPINE] | – | – | – | – | – | half-life [15]: 0.42 h; half-life [16]: 1.8 h |
| CC(C)c1ccc2c(c1)CC[C@H]1[C@](C)(CNS(=O)(=O)c3cccc(Cl)c3Cl)CCC[C@]21C | – | – | – | – | – | Activity (MDA-MB-231 [5]): Active |
| CC(C)c1ccc2c(c1)CC[C@H]1[C@](C)(CNS(=O)(=O)c3cc(Cl)cc(Cl)c3)CCC[C@]21C | – | – | – | – | – | Activity (MDA-MB-231 [5]): Active |
| CC(C)c1ccc2c(c1)CC[C@H]1[C@](C)(CNC(=O)c3cccs3)CCC[C@]21C | inactive | inactive | inactive | Non-toxic | Non-toxic | – |
| CC(C)c1ccc2c(c1)CC[C@H]1[C@](C)(CNS(=O)(=O)c3c(F)cccc3F)CCC[C@]21C | – | – | – | – | – | Activity (MDA-MB-231 [5]): Active |
| CC(C)c1ccc2c(c1)CC[C@H]1[C@](C)(CNS(=O)(=O)c3ccc(Cl)c(Cl)c3)CCC[C@]21C | – | – | – | – | – | Activity (MDA-MB-231 [5]): Active |
| CC(C)c1ccc2c(c1)CC[C@H]1[C@](C)(CNC(=O)c3c(Cl)cc(Cl)cc3Cl)CCC[C@]21C | inactive | inactive | inactive | Non-toxic | Non-toxic | – |
| CC(C)c1ccc2c(c1)CC[C@H]1[C@](C)(CNC(=O)c3ccc(I)cc3)CCC[C@]21C | inactive | inactive | inactive | Non-toxic | Non-toxic | – |
| Cc1ccsc1C(=O)NC[C@]1(C)CCC[C@]2(C)c3ccc(C(C)C)cc3CC[C@@H]12 | inactive | inactive | inactive | Non-toxic | Non-toxic | – |
| CC(C)c1ccc2c(c1)CC[C@H]1[C@](C)(CNS(=O)(=O)c3cccc(F)c3)CCC[C@]21C | – | – | – | – | – | Activity (MDA-MB-231 [5]): Active |
| CC(C)c1ccc2c(c1)CC[C@H]1[C@](C)(CNC(=O)C3CC4C=CC3C4)CCC[C@]21C (stereo partly specified) | inactive | inactive | inactive | Non-toxic | Non-toxic | – |
| CC(C)c1ccc2c(c1)CC[C@H]1[C@](C)(CNC(=O)N3CCCCC3)CCC[C@]21C | inactive | inactive | inactive | Non-toxic | Non-toxic | – |
| CC(C)c1ccc2c(c1)CC[C@H]1[C@](C)(CNS(=O)(=O)c3cc(F)c(F)c(F)c3)CCC[C@]21C | – | – | – | – | – | Activity (MDA-MB-231 [5]): Active |
| CC(C)c1ccc2c(c1)CC[C@H]1[C@](C)(CNC(=O)CC3CCCC3)CCC[C@]21C | inactive | inactive | inactive | Non-toxic | Non-toxic | – |
| CC(C)C1=CC2=CC[C@@H]3[C@](C)(CCC[C@@]3(C)C(=O)O)[C@H]2CC1 | – | – | – | – | – | Activity (MDA-MB-231 [4]): inactive |
| CC(C)c1ccc2c(c1)CC[C@H]1[C@](C)(CNC(=O)c3ccc(F)cc3)CCC[C@]21C | inactive | inactive | inactive | Non-toxic | Non-toxic | – |
